Screens (PubChem BioAssay)
TRPC4 potent: allosteric potentiators of mouse TRPC4 channel; Q9QUQ5; HEK293 TRPC4beta/mu-opioid, DAMGO EC20, Fluo-4 Ca2+ flux; hits give high values; hit rate 0.42% among 310,000; B-score at 10 µM;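 active means B-score of calcium response area above 5 SD of library B-scores, with initial fluorescence ratio within 5 SD of library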;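 further: B-score of integrated fluorescence ratio over time as area under calcium response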
Target sequence (Q9QUQ5 whole entry, looked up): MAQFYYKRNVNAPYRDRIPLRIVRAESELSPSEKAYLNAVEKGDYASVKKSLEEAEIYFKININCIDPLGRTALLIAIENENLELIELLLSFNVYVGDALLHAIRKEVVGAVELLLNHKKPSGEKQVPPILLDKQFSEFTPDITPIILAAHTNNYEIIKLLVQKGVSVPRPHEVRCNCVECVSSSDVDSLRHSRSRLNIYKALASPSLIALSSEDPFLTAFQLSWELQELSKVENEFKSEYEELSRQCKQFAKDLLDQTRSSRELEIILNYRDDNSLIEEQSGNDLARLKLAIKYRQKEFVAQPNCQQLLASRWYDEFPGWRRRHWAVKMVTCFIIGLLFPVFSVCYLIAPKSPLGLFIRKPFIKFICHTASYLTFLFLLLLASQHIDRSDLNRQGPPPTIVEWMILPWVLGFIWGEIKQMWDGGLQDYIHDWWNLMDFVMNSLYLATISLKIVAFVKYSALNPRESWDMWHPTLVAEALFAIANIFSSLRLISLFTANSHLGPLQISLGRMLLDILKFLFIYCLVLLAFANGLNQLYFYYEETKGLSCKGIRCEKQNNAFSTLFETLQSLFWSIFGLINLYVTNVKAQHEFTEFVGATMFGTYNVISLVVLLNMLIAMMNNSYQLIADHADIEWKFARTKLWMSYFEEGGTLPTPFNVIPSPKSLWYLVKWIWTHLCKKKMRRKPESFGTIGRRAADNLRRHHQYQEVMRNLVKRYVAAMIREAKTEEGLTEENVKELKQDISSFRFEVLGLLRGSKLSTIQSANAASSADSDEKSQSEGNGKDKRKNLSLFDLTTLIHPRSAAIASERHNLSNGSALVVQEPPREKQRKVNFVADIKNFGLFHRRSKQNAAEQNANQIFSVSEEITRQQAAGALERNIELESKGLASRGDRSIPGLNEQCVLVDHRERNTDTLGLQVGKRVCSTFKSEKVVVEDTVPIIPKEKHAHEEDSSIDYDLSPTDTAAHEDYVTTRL
TRPC6 inh: mouse TRPC6 channel inhibition; Q61143; HEK293-TRPC6, membrane potential dye, ACh-evoked depolarization; hits give low values; B-score at 10 µM; hit rate 1.1% among 310,000; AID 2553;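 active means B-score under library mean minus 3 SD, initial fluorescence not abnormally high, positive integrated signal ratio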;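 further: B-score derived from integrated fluorescence ratio over the kinetic read; more negative B-score means stronger inhibition of depolarization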
TRPC4 block: blocks the mouse TRPC4 cation channel; hit rate 0.39% among 300,000; AID 2247; HEK293 TRPC4beta/mu-opioid, DAMGO-evoked Fluo4 calcium flux; hits give low values; B-score at 10 µM; Q9QUQ5;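 active means B-score over 3 SD under the library average, no early fluorescence shift, positive overall ratio signal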
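material = TRPC4beta/mu-opioid receptor HEK293 cell line | probe or stimulus = sequential submaximal and maximal DAMGO stimulation | compound dosing = one concentration per compound | measured by = Fluo4 Ca2+ flux fluorescence | evaluation = integrated fluorescence ratio relative to baseline, converted to per-well B score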
TRPC4 act: TRPC4 (mouse) channel activation | Q9QUQ5 | HEK293 TRPC4beta/mu-opioid, Fluo4 calcium fluorescence; hits give high values | B-score at 10 µM | hit rate 0.49% among 310,000 | AID 2237;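 active means B-score above 5 SD of library B-scores, and initial fluorescence ratio not above library mean plus 5 SD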;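 further: positive B-score marks a calcium rise read as TRPC4 activation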
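Assay system: HEK293 stable line with TRPC4beta plus mu-opioid receptor; schedule: 45 min room-temperature Fluo4 loading, 110 s read; technique: kinetic Fluo4 calcium fluorescence; evaluation: integrated baseline-normalised fluorescence ratio, converted to per-well B score; controls: buffer (low) and maximal DAMGO (high)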
TRPC6 act: activates the mouse TRPC6 cation channel; Q61143; HEK293-TRPC6 membrane potential dye fluorescence; hits give high values; B-score at 10 µM; hit rate 0.13% among 310,000; AID 2550;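 active means B-score of the integrated fluorescence ratio above library mean plus 3 SD, and starting fluorescence ratio within library mean plus 5 SD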;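 further: higher score means more depolarization so channel activation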
Platelet DG rel: platelet dense granule release activity | human platelet-rich plasma, SFLLRN dense granule ATP release, luminescence | hit rate 0.22% among 300,000 | inhibition, %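 (compounds screened at 7.5 µM in platelet-rich plasma)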;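 active means mean replicate score, as percent of positive control, at or above 50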
An asterisk follows results filed as active; i = inactive; / = not tested or not shown. This is a sample that favours compounds with a hit; in the whole collection about 2.5% have one here.

SMILES | TRPC4 potent | TRPC6 inh | TRPC4 block | TRPC4 act | TRPC6 act | Platelet DG rel
O=C(O)CCC1c2cc3c4cc2OC2Oc5cc6c(cc51)C(CCC(=O)O)c1cc5c7cc1OC(O6)c1cc6cc(c1)Oc1cc(cc(C(=O)O)c1)Oc1cc8cc(c1)C(Oc1cc(c(cc1C5CCC(=O)O)C3CCC(=O)O)OC(O4)c1cc(cc(c1)Oc1cc(cc(C(=O)O)c1)O8)Oc1cc(cc(C(=O)O)c1)Oc1cc(cc2c1)Oc1cc(cc(C(=O)O)c1)O6)O7 (configuration not stated) | i | i | i | 43* | 186* | 2
O=C(CNc1c(Br)cc(Br)cc1Br)NN=C1CCCCC1 | i | i | i | i | i | -7
Cc1ccc(S(=O)(=O)N(C)S(=O)(=O)c2ccc(C#N)cc2)cc1 | i | i | i | i | i | 0
Cc1nc2nc(SCc3ccccc3)[nH]n2c(=O)c1CCC(C)C | i | i | i | i | i | 4
CCOc1ccccc1NC(=O)NC1(C(=O)NCc2cccnc2)CCCCC1 | i | i | i | i | i | 15
O=C1CC(O)(C(F)F)Oc2ccc3ccccc3c21 (configuration not stated) | i | i | i | i | i | -1
COC(=O)c1ccc(N2CCN(C)CC2)c(NC(=O)COc2cccc(C)c2)c1 | i | i | i | 63* | i | -17
CCOC(=O)C1(Cc2ccccc2)CCN(Cc2cnn(C(C)C)c2)CC1 | i | i | i | 55* | i | -2
COc1ccc(C(=O)NC(Cn2ccnc2)C(C)(C)C)cc1OC1CCN(C(C)C)CC1 (configuration not stated) | i | i | i | i | i | 0
CCCOc1ccc(CNC(=O)c2ccc3c(c2)N(CC)CCS3)cc1 | i | i | i | i | i | 96*
Cc1cc(NC(=O)CSc2ccccn2)cc(NC(=O)CSc2ccccn2)c1 | i | i | i | i | i | 3
O=c1c2cc(Cl)ccc2nc(-c2ccc(Cl)c(Cl)c2)n1O | i | i | i | 237* | i | 6
Nc1nc(N2CCN(C(=O)c3ccco3)CC2)nc2ccc(Br)cc12 | i | i | i | i | i | 22
COCCNc1c([N+](=O)[O-])c(=O)n(-c2ccccc2)c2ccccc12 | i | i | i | i | i | -8
O=C1S/C(=C\c2ccc(N3CCOCC3)o2)C(=O)N1c1ccccc1 | i | i | i | i | i | 6
Cn1nc(-c2ccccn2)nc2c(=O)n(C)c(=O)nc1-2 | i | i | i | i | i | 148*
COc1ccc(C2c3c(-c4cc(Cl)c(C)cc4O)n[nH]c3C(=O)N2Cc2cccnc2)cc1OC (configuration not stated) | i | i | i | i | i | 72*
COC(=O)c1ccc(CNC(=O)C23CC4CC(CC(C4)C2)C3)cc1 | i | i | i | i | i | 0
CCN1CCN(c2nc(N)c([N+](=O)[O-])c(Nc3ccc(C)c(C)c3)n2)CC1 | 29* | i | i | i | i | 1
COc1ccc(C(C(=O)NC2CCCC2)N(C(=O)c2csnn2)C2CC2)cc1 (configuration not stated) | i | i | i | i | i | /
NC(=O)c1nsc(C(=O)N(Cc2ccccc2Cl)C(C(=O)NCC2CCCO2)c2ccc(O)cc2)c1N (configuration not stated) | i | i | -8* | i | i | 2
Fc1ccc(C2CCNCC2COc2ccc3c(c2)OCO3)cc1 (configuration not stated) | i | i | i | 102* | i | /
CCCc1ccc(C(=O)O/N=C(\N)c2ccccn2)cc1 | i | i | i | i | i | 77*
COC(=O)c1sc(N2C(=O)C(O)=C(C(=O)c3ccc(C)o3)C2c2cc(OC)ccc2OC)nc1C (configuration not stated) | i | i | i | i | i | -5
CCn1c(CCCc2ccc(OC)c(C)c2)n[nH]c1=S | i | i | i | i | i | 16
SMILES | TRPC4 potent | TRPC6 inh | TRPC4 block | TRPC4 act | TRPC6 act | Platelet DG rel
CCOC(=O)c1c(N)sc(C(O)(C(F)(F)F)C(F)(F)F)c1-c1ccccc1 | i | i | -7* | i | i | -1
Cc1nonc1C(=O)N/N=C/c1ccc(O)cc1O | i | i | i | i | i | 96*
O=C(COc1ccc2c(c1)OCO2)Nc1ccccc1F | i | i | i | i | i | 15
Cc1ccc(CSC2=NCCN2C(=O)c2ccc(S(=O)(=O)N(C)C)cc2)cc1 | i | i | i | i | i | 2
CC(=O)CC1(O)C(=O)Nc2ccccc21 (configuration not stated) | i | i | i | i | i | -3
CCCN1C2=NCCN2c2cc(C)c(C)cc21 | i | i | -7* | i | i | /
Cc1c(Cl)cccc1NC(=S)NC1CCCC1 | i | i | i | i | i | -4
Cc1ccc(NC(=O)c2cccs2)cc1 | i | i | -6* | 77* | i | 6
CC(=O)[C@H]1[C@@H]2C(=O)N(c3cccc(Cl)c3)C(=O)[C@@H]2[C@H]2c3ccccc3C=CN21 | i | i | i | i | i | /
CN(C)C(CNC(=O)c1ccc(S(=O)(=O)N(C)C)cc1)Cc1ccccc1 (configuration not stated) | i | i | i | 74* | i | 5
CC(=O)c1cccc(N(C(=O)CNC(=O)c2ccco2)C(C(=O)NCC2CCCO2)c2ccccc2)c1 (configuration not stated) | 11* | i | i | i | i | 0
O=C(O)CC(c1cccc2ccccc12)N1Cc2ccccc2C1=O (configuration not stated) | 34* | i | i | i | i | -2
CC(C)(C)c1cc(CCC(=O)NNC(=S)NC(=O)c2ccccc2)cc(C(C)(C)C)c1O | i | i | i | 211* | i | 18
c1ccc(-c2noc(CN3CCOCC3)n2)cc1 | i | i | i | i | i | -7
CCCc1cc(C(=O)Cc2ccc(C(=O)OCC)o2)c(O)cc1O | i | -5.5* | i | i | i | 6
CCN(CCCNS(=O)(=O)c1cc(-c2cc(C)no2)ccc1C)Cc1ccccc1 | i | i | i | 175* | i | -5
CCOc1ccccc1N(C(=O)c1snc(C(N)=O)c1N)C(C(=O)NCc1ccccc1)c1ccc(O)cc1 (configuration not stated) | i | i | -9* | i | i | 1
